Tests used:
Cytotoxicity MTT assay = type: cell-based; details: human, A549 cells, CC50, half-cytotoxic concentration, 72 h, MTT; mean ± SD (n ≥ 3)
[1] = Metabolic stability in human liver microsomes; type: in vitro ADME; details: for Stability in HLM (% remaining) 30 min / Stability in HLM (% remaining) 60 min: 1 mg/mL HLM, 1 mM NADPH, 20 µM compound, mean ± SD
Summary of the method: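 Incubations in 1× PBS held 1 mg/mL HLM, 1 mM NADPH and 20 µM test compound at 37 °C for up to 60 min. Remaining compound was quantified by UPLC-QTOFMS, n = 3 per time point.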

in vitro = details: Fech-mut (BALB/c background), mouse, serum from Fech-mut mice treated with K31, oral, 100 mg/kg
A549 cells = experiment: Cytotoxicity MTT assay; type: cell-based; details: Table 1
ABCB1 = experiment: Effect on ABCB1; type: in vivo, mouse; details: WT mice, 100 mg/kg po pretreatment, paclitaxel as substrate
[2] = system: PPIX in serum of Fech-mut mice; experiment: PPIX distribution in serum of Fech-mut mice; type: in vivo, mouse; details: 100 mg/kg po
Fech-mut mice [3] = experiment: EPP-associated phototoxicity in Fech-mut mice after light exposure; type: in vivo, mouse
[4] = Pharmacokinetics in WT mice after oral treatment; type: in vivo, mouse; details: 100 mg/kg po, Fig. 1d
WT mice = experiment: Sub-chronic study; type: in vivo, mouse; details: 100 mg/kg po, 23 days
Summary of the method: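 Male wild-type mice aged 8 weeks got vehicle or test compound 100 mg/kg orally for 23 days (n = 4 per group), weighed daily before dosing. On day 24, blood, liver, kidney and spleen were collected for organ/body weight ratios. Serum ALT, AST and ALP were measured by enzymatic kits, and liver histology was assessed.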

Fech-mut mice [5] = experiment: Safety after short-term treatment; type: in vivo, mouse; details: 100 mg/kg po, 5 days
ABCG2 = molecular target: T1, ABCG2 (Mus musculus, UniProt Q7TMS5); experiment: PPIX efflux from RBCs of Fech-mut mice; type: cell-based; details: 10 µM, up to 3 h
T1 sequence (Q7TMS5 1-657): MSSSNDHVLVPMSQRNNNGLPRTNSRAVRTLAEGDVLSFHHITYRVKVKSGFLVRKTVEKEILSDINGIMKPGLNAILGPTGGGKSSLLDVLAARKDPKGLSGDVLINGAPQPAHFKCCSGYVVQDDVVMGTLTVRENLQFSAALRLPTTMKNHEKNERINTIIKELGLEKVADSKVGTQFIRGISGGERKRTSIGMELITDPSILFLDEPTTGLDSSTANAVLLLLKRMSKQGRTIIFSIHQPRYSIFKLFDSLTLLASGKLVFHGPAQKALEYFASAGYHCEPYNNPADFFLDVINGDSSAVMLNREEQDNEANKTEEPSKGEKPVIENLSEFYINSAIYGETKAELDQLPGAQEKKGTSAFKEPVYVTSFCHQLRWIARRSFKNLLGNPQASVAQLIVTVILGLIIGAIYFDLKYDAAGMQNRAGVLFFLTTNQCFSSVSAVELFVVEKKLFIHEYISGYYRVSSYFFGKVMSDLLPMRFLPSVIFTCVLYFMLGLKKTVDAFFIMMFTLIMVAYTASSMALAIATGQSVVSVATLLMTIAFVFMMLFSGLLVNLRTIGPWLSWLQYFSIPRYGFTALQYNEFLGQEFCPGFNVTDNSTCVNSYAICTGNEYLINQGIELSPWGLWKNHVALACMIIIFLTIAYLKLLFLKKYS
Summary of the method: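 Fech-mut mouse RBCs were cultured in phenol-red-free RPMI 1640 at 2 × 10^8 cells/well, 37 °C, gently shaken and light-protected, with or without 10 µM test compound for 1 or 3 h. Medium PPIX was read by fluorescence (ex 405 nm, em 630 nm) and expressed as % of RBC PPIX at time 0. n = 3 mice, duplicate incubations, mean ± SEM.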

COc1ccc2c3c([nH]c2c1)[C@H](CC(C)C)N1C(=O)[C@H](CC(=O)NCc2ccccc2)NC(=O)[C@@H]1C3 [K33]
CC50 at 72 h (Cytotoxicity MTT assay): 31.1 ± 3.7 µM
Stability in HLM (% remaining) 30 min [1]: 37 ± 3 % remaining
Stability in HLM (% remaining) 60 min [1]: 18 ± 1 % remaining

COc1ccc2c3c([nH]c2c1)[C@H](CC(C)C)N1C(=O)[C@H](CC(=O)N2CCCCC2)NC(=O)[C@@H]1C3 [K25]
CC50 at 72 h (Cytotoxicity MTT assay): 26.5 ± 2.5 µM

COc1ccc2c3c([nH]c2c1)[C@H](CC(C)C)N1C(=O)[C@H](CC(=O)NC(C)(C)C)NC(=O)[C@@H]1C3 [K3]
CC50 at 72 h (Cytotoxicity MTT assay): 58.9 ± 5.3 µM
Stability in HLM (% remaining) 30 min [1]: 74 ± 25 % remaining
Stability in HLM (% remaining) 60 min [1]: 60 ± 3 % remaining

COc1ccc2c3c([nH]c2c1)[C@H](CC(C)C)N1C(=O)[C@H](CC(=O)NC2CCCCC2)NC(=O)[C@@H]1C3 [K23]
CC50 at 72 h (Cytotoxicity MTT assay): 46.6 ± 0.9 µM
Stability in HLM (% remaining) 30 min [1]: 45 ± 2 % remaining
Stability in HLM (% remaining) 60 min [1]: 26 ± 2 % remaining

COc1ccc2c3c([nH]c2c1)[C@H](CC(C)C)N1C(=O)[C@H](CC(=O)NC(C)C)NC(=O)[C@@H]1C3 [K31]
fraction unbound at 16 h (in vitro): 0.0585
cytotoxicity compared with other Ko143 analogs (A549 cells): less cytotoxic when compared to other Ko143 analogs
CC50 at 72 h (Cytotoxicity MTT assay): > 100 µM
inhibitory effect on ABCB1 (ABCB1): no inhibitory effect
PPIX in serum (in words) [2]: significant decrease
withdrawal test: phototoxicity after K31 withdrawal (Fech-mut mice [3]; 100 mg/kg po days 1-4, then withdrawn, light continued days 5-8): recurrence of light-triggered phototoxicity was observed in the skin of Fech-mut mice from the second day of K31 withdrawal
oxidative stress and inflammation in the skin (Fech-mut mice [3]; 100 mg/kg po, light exposure, once daily for 5 days): attenuated oxidative stress and inflammation
light-triggered phototoxicity (gross appearance of the skin) (Fech-mut mice [3]; 30 and 100 mg/kg po, once daily for 5 days, both sexes): significantly decreased
histological changes of skin (missing epidermis, damaged subepidermal collagen) (Fech-mut mice [3]; po pretreatment, light exposure, H&E, Sirius Red): prevented
pharmacokinetic profile after oral treatment (in words) [4]: outstanding pharmacokinetic profiles
biomarkers of liver toxicity (ALT, AST, ALP) (in words) (WT mice): did not alter
growth (body weight gain) (in words) (WT mice): did not alter
ratios of organ (liver, kidney, and spleen) to body weight (in words) (WT mice): did not alter
Stability in HLM (% remaining) 30 min [1]: 65 ± 3 % remaining
Stability in HLM (% remaining) 60 min [1]: 49 ± 9 % remaining
metabolic stability (in words) ([1]; incubation with human liver microsomes, Fig. 1c): significantly improved
PPIX levels in the liver (in words) (Fech-mut mice [5]): did not alter
liver damage, alanine aminotransaminase (in words) (Fech-mut mice [5]): did not potentiate liver damage
mean corpuscular hemoglobin in blood (in words) (Fech-mut mice [5]): no significant impact
total hemoglobin in blood (in words) (Fech-mut mice [5]): no significant impact
morphological changes in the liver and kidney (Fech-mut mice [5]; H&E): did not cause morphological changes
PPIX release from the RBCs of Fech-mut mice (in words) (ABCG2): markedly decreased
